From ChEMBL document CHEMBL4152204, “Discovery of N-hydroxy-3-alkoxybenzamides as direct acid sphingomyelinase inhibitors using a ligand-based pharmacophore model” (Eur J Med Chem, 2018)
Active and inactive are the calls of the source. No cut-off for these calls is given here.

Columns and labels:
[1] = target: T1, Sphingomyelin phosphodiesterase (Homo sapiens, UniProt P17405); test: Inhibition of acid sphingomyelinase in human HuH7 cell lysate using NBD-sphingomyelin as substrate after 30 mins by TLC based fluorescence assay
T1 sequence (P17405 whole entry): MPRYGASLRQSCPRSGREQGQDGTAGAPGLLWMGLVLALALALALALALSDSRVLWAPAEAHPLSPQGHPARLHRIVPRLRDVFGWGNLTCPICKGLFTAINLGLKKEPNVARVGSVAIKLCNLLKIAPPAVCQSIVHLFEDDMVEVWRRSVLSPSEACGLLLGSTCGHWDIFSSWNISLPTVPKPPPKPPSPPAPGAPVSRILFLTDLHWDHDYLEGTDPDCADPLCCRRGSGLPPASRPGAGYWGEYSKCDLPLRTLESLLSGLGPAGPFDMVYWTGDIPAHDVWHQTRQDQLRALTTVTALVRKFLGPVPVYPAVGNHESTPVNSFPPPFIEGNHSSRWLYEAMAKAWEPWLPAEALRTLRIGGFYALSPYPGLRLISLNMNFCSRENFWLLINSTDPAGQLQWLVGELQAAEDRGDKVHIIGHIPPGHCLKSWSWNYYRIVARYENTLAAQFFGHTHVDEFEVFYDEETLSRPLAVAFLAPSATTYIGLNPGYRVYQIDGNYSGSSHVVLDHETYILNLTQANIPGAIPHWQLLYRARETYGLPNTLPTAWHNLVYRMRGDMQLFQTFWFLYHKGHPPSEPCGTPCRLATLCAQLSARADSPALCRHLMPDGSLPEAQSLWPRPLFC

[2] = target: T2, Sphingomyelin phosphodiesterase (Bos taurus, UniProt Q0VD19); test: Inhibition of bovine brain-derived acidic sphingomyelinase
T2 sequence (Q0VD19 whole entry): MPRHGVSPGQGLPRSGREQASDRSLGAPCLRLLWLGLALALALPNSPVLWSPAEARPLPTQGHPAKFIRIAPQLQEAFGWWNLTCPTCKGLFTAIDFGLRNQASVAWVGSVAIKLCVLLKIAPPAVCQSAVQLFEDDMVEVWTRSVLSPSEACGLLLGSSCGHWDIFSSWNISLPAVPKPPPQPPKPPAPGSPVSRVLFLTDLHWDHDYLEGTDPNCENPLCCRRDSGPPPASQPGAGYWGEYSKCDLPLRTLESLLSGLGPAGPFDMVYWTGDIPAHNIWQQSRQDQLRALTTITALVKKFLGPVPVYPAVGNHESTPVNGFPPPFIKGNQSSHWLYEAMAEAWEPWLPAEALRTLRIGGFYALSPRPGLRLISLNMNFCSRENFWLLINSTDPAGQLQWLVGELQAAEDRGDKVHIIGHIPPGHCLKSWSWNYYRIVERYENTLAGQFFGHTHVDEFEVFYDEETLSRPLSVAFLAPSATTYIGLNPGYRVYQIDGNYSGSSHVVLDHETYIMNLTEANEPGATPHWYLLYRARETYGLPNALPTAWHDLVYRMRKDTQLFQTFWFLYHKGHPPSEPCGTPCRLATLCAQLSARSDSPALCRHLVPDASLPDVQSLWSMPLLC

NIH3T3 = test: Cytoprotective activity against UV-induced apoptosis in mouse NIH/3T3 cells assessed as necrotic cells preincubated for 20 hrs followed by UV irradiation for 5 mins and measured after 24 hrs by flow cytometric analysis; type: functional, cell-based
In short: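 NIH3T3 cells grown in DMEM plus 10% FBS at 37 °C and 5% CO₂, seeded in 6-well plates and left overnight. Inhibitor (0–60 µM, DMSO solvent) added for 20 h. Medium replaced, then UV at peak 315 nm, 0.29 mW/cm² for 5 min. Cells kept with inhibitor 24 h more before flow cytometry by quadrant regions. Untreated, unirradiated cells served as control. Three independent experiments.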

[3] = target: T3, Sphingomyelin phosphodiesterase 2 (Homo sapiens) (UniProt O60906); test: Inhibition of neutral sphingomyelinase (unknown origin) assessed as reduction in NBD-ceramide release at 100 uM by TLC based fluorescence assay
T3 sequence (whole entry): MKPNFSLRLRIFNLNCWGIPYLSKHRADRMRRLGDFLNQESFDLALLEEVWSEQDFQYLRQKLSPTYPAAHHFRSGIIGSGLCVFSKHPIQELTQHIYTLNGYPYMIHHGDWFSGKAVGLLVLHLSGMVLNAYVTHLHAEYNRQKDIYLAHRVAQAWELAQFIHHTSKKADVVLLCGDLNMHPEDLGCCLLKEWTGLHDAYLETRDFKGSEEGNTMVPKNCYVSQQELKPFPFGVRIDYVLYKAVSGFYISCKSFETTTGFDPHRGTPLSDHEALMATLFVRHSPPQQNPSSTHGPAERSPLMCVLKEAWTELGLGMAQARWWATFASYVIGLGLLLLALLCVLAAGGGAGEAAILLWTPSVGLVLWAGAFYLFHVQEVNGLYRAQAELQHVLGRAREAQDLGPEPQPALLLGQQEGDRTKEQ

| Structure (SMILES) | IC50 [1] [µM] | other results |
| --- | --- | --- |
| CCNC(=O)/C=C/Cc1c(O)c(OC)cc2oc3cc(OC)cc(O)c3c(=O)c12 | 4.89 to 5.07 | – |
| CCN(CC)C(=O)/C=C/Cc1c(O)c(OC)cc2oc3cc(OC)cc(O)c3c(=O)c12 | 4.89 to 5.07 | – |
| COc1c(O)cc2oc3cc(O)c(CC=C(C)C)c(O)c3c(=O)c2c1CC=C(C)C [MANGOSTIN] | 24.7 | IC50 [2]: 14.1 µM |
| CCCCCCCCCCOc1cc(C(=O)NO)ccc1O | 17.4 | – |
| O=C(NO)c1cccc(OCc2ccc(Br)cc2)c1 | 19.4 | – |
| CC1=C(C(=O)Nc2ccccc2)C(c2ccc(Cl)cc2)n2c(s/c(=C/c3cccc(OCC(=O)O)c3)c2=O)=N1 (stereo not drawn) | 25.1 | – |
| O=C(c1cc(-c2ccccc2)n(-c2ccc(Cl)cc2Cl)n1)N1CCOCC1 | 28.2 | – |
| CCCCCCCCOc1cc(C(=O)NO)ccc1OC | 16.1 | – |
| COc1ccc(C(=O)NO)cc1OCc1ccc(Br)cc1 | 7.78 | – |
| N#Cc1ccc(COc2cccc(C(=O)NO)c2)cc1 | 52.9 | – |
| CN(C)CCC=C1c2ccccc2CCc2ccccc21 | – | Activity (NIH3T3): Dose-dependent effect |
| CCOc1ccc2oc(-c3cc(Br)cc4c3OCOC4)c(N)c(=O)c2c1 | 3.5 | – |
| CCCCCCCC1Cc2cc(O)c(C(=O)O)c(O)c2C(C)O1 (stereo not drawn) | 68.7 | – |
| COc1c(O)cc2oc3cc(O)c(CC=C(C)C)c(O)c3c(=O)c2c1C/C=C(\C)CCC=C(C)C [COWANIN] | 19.2 | – |
| CCCCCCCCS(=O)(=O)OC[C@H]1OC(O)[C@H](OP(=O)(O)O)[C@@H](O)[C@@H]1OP(=O)(O)O (stereo partly drawn) | 2.34 | – |
| COc1cc(/C=C2/SC(=S)N(Nc3ncc(C(F)(F)F)cc3Cl)C2=O)cc(OC)c1OC | 28.2 | – |

Continued by falling IC50 [1], values first:

| IC50 [1] [µM] | Structure (SMILES) | other results |
| --- | --- | --- |
| 85.2 | CCCCCCCCCCOc1cc(C(=O)NCC(C)O)ccc1OC (stereo not drawn) | – |
| 71 | CCCCCCCCCCOc1cc(C(=O)NCCO)ccc1OC | – |
| 60.4 | O=C(NO)c1cccc(OCc2ccccc2)c1 | – |
| 42.7 | COc1ccc(COc2cccc(C(=O)NO)c2)cc1 | – |
| 39.8 | CCCCc1oc2ccccc2c1C(=O)c1cc(I)c(OCCN(CC)CC)cc1I | – |
| 31.6 | CCCCCCCCOC(=O)c1c(CSC(=N)N)n(C)c2cc(Br)c(OC(C)=O)cc12 | – |
| 31.6 | CC(C)N1C(=N)/C(=C\c2nc(=O)c3ccccc3[nH]2)c2ccccc21 | – |
| 26.7 | O=P(O)(O)O[C@H]1[C@H](O)[C@@H](OP(=O)(O)O)[C@H](O)[C@@H](OP(=O)(O)O)[C@H]1O | – |
| 24.3 | O=c1cc(-c2ccc3c(c2)OCCCO3)oc2c1ccc1ccccc12 | – |
| 22.4 | Cc1c(C(=O)Nc2cccc(C(F)(F)F)c2)oc2ccc(S(=O)(=O)N3CCOCC3)cc12 | – |
| 20 | Cc1cc2[nH]c(=O)c(=O)[nH]c2cc1S(=O)(=O)N1CCN(c2cccc(Cl)c2)CC1 | – |
| 20 | Cc1cc2[nH]c(=O)c(=O)[nH]c2cc1S(=O)(=O)N1CCN(c2cccc(C(F)(F)F)c2)CC1 | – |
| 18.6 | CCCCCCCCCCCCOc1cc(C(=O)NO)ccc1OC | – |
| 17.4 | CCCCCCCCOc1cccc(C(=O)NO)c1 | – |
| 14.1 | COc1ccc(/C=N/NC(=O)c2[nH]c3ccc(Cl)cc3c2-c2ccccc2)c(C(=O)O)c1OC | – |
| 10.5 | COc1ccc(C(=O)NO)cc1OCc1ccccc1 | – |
| 1.42 | CCCCCCCCCCOc1cccc(C(=O)NO)c1 | inhibition [3]: inactive |
| 0.44 | CCCCCCCCCCCCS(=O)(=O)O[C@H]1OC(O)[C@H](OP(=O)(O)O)[C@@H](O)[C@@H]1OP(=O)(O)O (stereo partly drawn) | – |
| 0.35 | CCCCCCCC(OP(=O)(O)O)OP(=O)(O)O | – |
| 0.3 | CCCCCCCCCC(OP(=O)(O)O)OP(=O)(O)O | – |
